Publication PMC5367588 (International Journal of Nanomedicine, 2017)

What was measured:
[1] = test system: HepG2, MCF-7, and SW480 cells; experiment: In vitro cytotoxicity; assay type: cell-based; settings: MTT assay, three cell lines, 48 h
Summary of the method: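 Cells grown in RPMI 1640 or L-15 with 10% FBS were seeded at 5,000 cells/well and left to attach overnight. Graded concentrations of test compound were applied in quintuplicate for 48 h at 37°C and 5% CO2. MTT was added for 4 h and absorbance read at 490 nm. IC50 was taken as the concentration giving 50% growth inhibition; the assay was run three times.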

[2] = Drug release from conjugates in plasma; assay type: in vitro ADME, human; settings: for amount of compound B released from the conjugate: plasma
Summary of the method: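 Conjugate stock (5.0 mg/mL) was added to human serum to 0.5 mg/mL final, with camptothecin internal standard at 1.0 µg/mL final, at 37°C. Samples were taken from 0.5 to 48 h, protein-precipitated with acetonitrile, centrifuged, dried under N2 at 40°C and reconstituted in acetonitrile. Analysis was by UPLC/MS against serum standards of 0.5–1,000 ng/mL using the internal standard method.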

[3] = Water solubility of the prodrug; assay type: physicochemical; settings: prodrug relative to 10-HCPT
[4] = Characterization of compound F self-assembly micelles; assay type: physicochemical; settings: in water
[5] = In vivo pharmacokinetics and biodistribution; set-up: species or system tumor-bearing nude mice; settings: for AUC0–inf / MRT0–inf: i.v. 5.0 mg/kg 10-HCPT injection or 35.1 mg/kg compound F solution, mice, n=6; for T2/1: blood circulation, i.v. single dose equal to 10-HCPT 5 mg/kg, tumor-bearing mice; for AUC(0-inf) / MRT inf: female, BALB/c (nude), mouse, iv, 5 mg/kg
Summary of the method: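 Tumor-bearing nude mice (n=6 per group) got one i.v. dose of free parent drug 5 mg/kg or parent-equivalent conjugate. Orbital blood was taken from 10 min to 48 h, and heart, liver, spleen, lung, kidney, brain and tumor were collected. Plasma or saline tissue homogenate was hydrolysed with 0.1 N NaOH (37°C, 20 min), then neutralised with HCl. Camptothecin internal standard was added before acetonitrile extraction. Parent drug was quantified by UPLC/MS and PK parameters derived with software.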

[6] = test system: tumor-bearing nude mouse models; experiment: In vivo antitumor efficacy; set-up: species or system mice; settings: for tumor growth inhibition effect (TIR): tail vein injection, equivalent to 5.0 mg/kg 10-HCPT once a day for 14 days, n=8
Summary of the method: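 Dosing began in tumor-bearing nude mice once tumors reached ~50–100 mm3; groups (n=8) were balanced for weight and tumor size. Mice received saline, commercial parent-drug injection 5.0 mg/kg, or conjugate 35.1 mg/kg (parent-equivalent 5.0 mg/kg) by tail vein once daily for 14 days. Tumor volume (a×b²/2) was measured every 2 days; toxicity was judged from behaviour and weight loss.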

[7] = Drug release from conjugates in phosphate-buffered saline; assay type: physicochemical
Summary of the method: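 Conjugate at 0.5 mg/mL final in 0.01 mol/L PBS at pH 3.0, 4.0, 5.0, 6.0 and 7.4, held at 37°C for 48 h. Supernatants were analysed by UPLC/MS in MRM mode using the 477.0/433.1 transition for the released ester.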

[8] = once a day for 14 days, tail vein

5-carbonyl caproic acid
cytotoxicity (in words) [1]: almost no cytotoxicity

10-HCPT-thiosemicarbazide-PEG2000-MeO conjugate [compound F]
amount of compound B released from the conjugate ([2]; 37°C, after 1 h): 5% | amount of compound B released from the conjugate ([2]; 37°C, after 4 h): 15% | amount of compound B released from the conjugate ([2]; after 48 h): < 30% | stability (in words) ([2]; rat plasma): good stability | water solubility increase [3]: over 3,000 times | concentration at which conjugates self-assemble into micelles [4]: 7500 µg/mL | AUC0–inf ([5]; Heart): 3,795.7±1,539.3 µg/L h | MRT0–inf ([5]; Heart): 4.379 ± 1.171 h | AUC0–inf ([5]; Kidney): 1,260.4±585.8 µg/L h | MRT0–inf ([5]; Kidney): 2.948 ± 0.548 h | AUC0–inf ([5]; Liver): 52,688.4±3,111.2 µg/L h | MRT0–inf ([5]; Liver): 10.07 ± 0.957 h | AUC0–inf ([5]; Lung): 293,117.9±31,343.1 µg/L h | MRT0–inf ([5]; Lung): 6.96 ± 0.178 h | AUC0–inf ([5]; Plasma): 173,410.1±13,824.5 µg/L h | MRT0–inf ([5]; Plasma): 28.975 ± 1.238 h | AUC0–inf ([5]; Spleen): 8,993.1±1,534.3 µg/L h | MRT0–inf ([5]; Spleen): 7.756 ± 1.518 h | AUC0–inf ([5]; Tumor): 162,823.9±19,289.2 µg/L h | MRT0–inf ([5]; Tumor): 39.873 ± 4.549 h | T2/1 [5]: 10.516 ± 1.158 h | AUC0–inf in tumor relative to 10-HCPT solution ([5]; tumor): 7.76 fold | MRT0–inf in tumors compared with 10-HCPT solution ([5]; tumor): 4.31 fold | body weight change (in words) [6, 8]: did not cause significant loss of body weight | tumor volume (in words) ([6]; once a day for 14 days, tail vein, P<0.05): significantly smaller than that of the group treated with either saline or 10-HCPT solution | tumor growth inhibition effect (TIR) [6]: 82.66%±7.175 | cytotoxicity (in words) [1]: strongest cytotoxicity | amount of compound B released from the conjugate ([7]; PBS pH 5.0, 37°C, after 4 h): ~100% | amount of compound B released from the conjugate ([7]; PBS pH 7.4, 37°C, after 1 h): 2% | amount of compound B released from the conjugate ([7]; PBS pH 7.4, 37°C, after 4 h): 8% | amount of compound B released from the conjugate ([7]; pH 7.4 PBS, after 48 h): < 30% | stability (in words) ([7]; phosphate-buffered saline (pH 7.4)): good stability

CC[C@@]1(O)C(=O)OCc2c1cc1n(c2=O)Cc2cc3cc(O)ccc3nc2-1 [10-HCPT, 10-Hydroxycamptothecin, reference compound]
T2/1 [5]: 1.859 ± 1.385 h | AUC(0-inf) ([5]; heart): 11600 ng·h/mL | MRT inf ([5]; heart): 6.18 ± 1.5 h | AUC(0-inf) ([5]; kidney): 2090 ng·h/mL | MRT inf ([5]; kidney): 5.96 ± 1.09 h | AUC(0-inf) ([5]; liver): 28700 ng·h/mL | MRT inf ([5]; liver): 5.69 ± 0.845 h | AUC(0-inf) ([5]; lung): 130000 ng·h/mL | MRT inf ([5]; lung): 4.79 ± 0.648 h | AUC(0-inf) ([5]; plasma): 8410 ng·h/mL | MRT inf ([5]; plasma): 6.15 ± 0.964 h | AUC(0-inf) ([5]; spleen): 5040 ng·h/mL | MRT inf ([5]; spleen): 5.68 ± 0.771 h | AUC(0-inf) ([5]; tumor): 21000 ng·h/mL | MRT inf ([5]; tumor): 9.25 ± 1.03 h | body weight change (in words) [6, 8]: significant body weight loss | tumor growth inhibition effect (TIR) [6]: 63.85%±5.233
